From ChEMBL document CHEMBL1649255, “Impact of novel human immunodeficiency virus type 1 reverse transcriptase mutations P119S and T165A on 4'-ethynylthymidine analog resistance profile” (Antimicrob Agents Chemother, 2009)

How the values were obtained:
[1] = tested on: Human immunodeficiency virus 1; assay: Antiviral activity against wild-type HIV1 pNL4-3 infected in TZM-bl cells by luciferase assay; type: functional, organism-based; conditions: Human immunodeficiency virus 1, pNL4-3, TZM-bl
Summary of the method: (§1)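 TZM-bl cells (LTR-driven luciferase reporter) at 5 × 10^4 per well in RPMI 1640 with 10% dialyzed FBS. They were preincubated 16 h at 37°C with a range of 4′-Ed4T, d4T, 3TC or AZT, then infected with NL4-3-derived clones at MOI 0.01. After 72 h, lysates were read for luciferase, with uninfected background subtracted. EC50 is from % of no-drug signal, reported as mean ± SD of three experiments.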

[2] = tested on: Human immunodeficiency virus 1; assay: Antiviral activity against HIV1 pNL4-3 harboring Reverse transcriptase P119S mutant gene infected in TZM-bl cells after 72 hrs by luciferase assay; type: functional, organism-based; conditions: Human immunodeficiency virus 1, pNL4-3, TZM-bl; summary of the method: as §1
[3] = tested on: Human immunodeficiency virus 1; assay: Antiviral activity against HIV1 pNL4-3 harboring Reverse transcriptase T165A mutant gene infected in TZM-bl cells after 72 hrs by luciferase assay; type: functional, organism-based; conditions: Human immunodeficiency virus 1, pNL4-3, TZM-bl; summary of the method: as §1
[4] = tested on: Human immunodeficiency virus 1; assay: Antiviral activity against HIV1 pNL4-3 harboring Reverse transcriptase M184V mutant gene infected in TZM-bl cells after 72 hrs by luciferase assay; type: functional, organism-based; conditions: Human immunodeficiency virus 1, pNL4-3, TZM-bl; summary of the method: as §1
[5] = tested on: Human immunodeficiency virus 1; assay: Antiviral activity against HIV1 pNL4-3 harboring Reverse transcriptase P119S/T165A mutant gene infected in TZM-bl cells after 72 hrs by luciferase assay; type: functional, organism-based; conditions: Human immunodeficiency virus 1, pNL4-3, TZM-bl; summary of the method: as §1
[6] = tested on: Human immunodeficiency virus 1; assay: Antiviral activity against HIV1 pNL4-3 harboring Reverse transcriptase P119S/M184V mutant gene infected in TZM-bl cells after 72 hrs by luciferase assay; type: functional, organism-based; conditions: Human immunodeficiency virus 1, pNL4-3, TZM-bl; summary of the method: as §1
[7] = tested on: Human immunodeficiency virus 1; assay: Antiviral activity against HIV1 pNL4-3 harboring Reverse transcriptase T165A/M184V mutant gene infected in TZM-bl cells after 72 hrs by luciferase assay; type: functional, organism-based; conditions: Human immunodeficiency virus 1, pNL4-3, TZM-bl; summary of the method: as §1
[8] = tested on: Human immunodeficiency virus 1; assay: Antiviral activity against HIV1 pNL4-3 harboring Reverse transcriptase P119S/T165A/M184V mutant gene infected in TZM-bl cells after 72 hrs by luciferase assay; type: functional, organism-based; conditions: Human immunodeficiency virus 1, pNL4-3, TZM-bl; summary of the method: as §1
[9] = tested on: Human immunodeficiency virus 1; assay: Antiviral activity against HIV1 pNL4-3 harboring chimeric pTKD infected in TZM-bl cells after 72 hrs by luciferase assay; type: functional, organism-based; conditions: Human immunodeficiency virus 1, pNL4-3, TZM-bl; summary of the method: as §1
[10] = biological target: Human immunodeficiency virus type 1 reverse transcriptase (Human immunodeficiency virus 1, UniProt Q72547); assay: Inhibition of wild-type HIV1 Reverse transcriptase
Summary of the method: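 Same steady-state dTTP incorporation reaction: 250 nM DNA 23-mer/RNA 36-mer primer/template, 2.5 nM RT, Tris-HCl pH 8.0/NaCl/MgCl2/DTT/BSA buffer, 37°C. The analog triphosphate inhibitor was added at various concentrations. Apparent dTTP Km was measured at each inhibitor level to derive Ki, and Ki/Km(dTTP) was used as an inhibition-efficiency index.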

[11] = biological target: Human immunodeficiency virus type 1 reverse transcriptase (Human immunodeficiency virus 1, UniProt Q72547, P119S); assay: Inhibition of HIV1 Reverse transcriptase P119S mutant
Summary of the method: (§2)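 Steady-state inhibition of dTTP incorporation used 2.5 nM wild-type or mutant RT and 250 nM DNA/RNA 23-mer/36-mer primer/template. Apparent dTTP Km was measured across varied 4′-Ed4TTP or d4TTP to give Ki. Ki/Km(dTTP) served as the inhibition index.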

[12] = biological target: Human immunodeficiency virus type 1 reverse transcriptase (Human immunodeficiency virus 1, UniProt Q72547, T165A); assay: Inhibition of HIV1 Reverse transcriptase T165A mutant; summary of the method: as §2
[13] = biological target: Human immunodeficiency virus type 1 reverse transcriptase (Human immunodeficiency virus 1, UniProt Q72547, M184V); assay: Inhibition of HIV1 Reverse transcriptase M184V mutant; summary of the method: as §2
[14] = biological target: Human immunodeficiency virus type 1 reverse transcriptase (Human immunodeficiency virus 1, UniProt Q72547, P119S/T165A); assay: Inhibition of HIV1 Reverse transcriptase P119S/T165A mutant; summary of the method: as §2
[15] = biological target: Human immunodeficiency virus type 1 reverse transcriptase (Human immunodeficiency virus 1, UniProt Q72547, M184V/P119S); assay: Inhibition of HIV1 Reverse transcriptase P119S/M184V mutant; summary of the method: as §2
[16] = biological target: Human immunodeficiency virus type 1 reverse transcriptase (Human immunodeficiency virus 1, UniProt Q72547, M184V/T165A); assay: Inhibition of HIV1 Reverse transcriptase T165A/M184V mutant; summary of the method: as §2
[17] = biological target: Human immunodeficiency virus type 1 reverse transcriptase (Human immunodeficiency virus 1, UniProt Q72547, M184V/P119S/T165A); assay: Inhibition of HIV1 Reverse transcriptase P119S/T165A/M184V mutant; summary of the method: as §2
[18] = biological target: Human immunodeficiency virus type 1 reverse transcriptase (Human immunodeficiency virus 1) (UniProt Q72547); assay: Ratio of Ki to Km for wild-type HIV1 Reverse transcriptase; summary of the method: as §2
[19] = tested on: Human immunodeficiency virus type 1 reverse transcriptase (Human immunodeficiency virus 1), Q72547 [P119S]; assay: Ratio of Ki to Km for HIV1 Reverse transcriptase P119S mutant; summary of the method: as §2
[20] = tested on: Human immunodeficiency virus type 1 reverse transcriptase (Human immunodeficiency virus 1), Q72547 [T165A]; assay: Ratio of Ki to Km for HIV1 Reverse transcriptase T165A mutant; summary of the method: as §2
[21] = tested on: Human immunodeficiency virus type 1 reverse transcriptase (Human immunodeficiency virus 1), Q72547 [M184V]; assay: Ratio of Ki to Km for HIV1 Reverse transcriptase M184V mutant; summary of the method: as §2
[22] = tested on: Human immunodeficiency virus type 1 reverse transcriptase (Human immunodeficiency virus 1), Q72547 [P119S,T165A]; assay: Ratio of Ki to Km for HIV1 Reverse transcriptase P119S/T165A mutant; summary of the method: as §2
[23] = tested on: Human immunodeficiency virus type 1 reverse transcriptase (Human immunodeficiency virus 1), Q72547 [P119S,M184V]; assay: Ratio of Ki to Km for HIV1 Reverse transcriptase P119S/M184V mutant; summary of the method: as §2
[24] = tested on: Human immunodeficiency virus type 1 reverse transcriptase (Human immunodeficiency virus 1), Q72547 [T165A,M184V]; assay: Ratio of Ki to Km for HIV1 Reverse transcriptase T165A/M184V mutant; summary of the method: as §2
[25] = tested on: Human immunodeficiency virus type 1 reverse transcriptase (Human immunodeficiency virus 1), Q72547 [P119S,T165A,M184V]; assay: Ratio of Ki to Km for HIV1 Reverse transcriptase P119S/T165A/M184V mutant; summary of the method: as §2

Structure (SMILES)	EC50 [1]	EC50 [2]	EC50 [3]	EC50 [4]	EC50 [5]	EC50 [6]	EC50 [7]	EC50 [8]	EC50 [9]	Ki [10]	Ki [11]	Ki [12]	Ki [13]	Ki [14]	Ki [15]	Ki [16]	Ki [17]	Ki/Km [18]	Ki/Km [19]	Ki/Km [20]	also measured
C=C[C@@]1(CO)C=C[C@H](n2cc(C)c(=O)[nH]c2=O)O1	0.37 µM	0.51 µM	0.58 µM	0.98 µM	0.35 µM	1.38 µM	1.32 µM	1.96 µM	2.1 µM	–	–	–	–	–	–	–	–	–	–	–	–
C=C[C@@]1(COP(=O)(O)OP(=O)(O)OP(=O)(O)O)C=C[C@H](n2cc(C)c(=O)[nH]c2=O)O1	–	–	–	–	–	–	–	–	–	0.054 µM	0.11 µM	0.08 µM	0.21 µM	0.024 µM	0.64 µM	0.66 µM	0.73 µM	0.45	0.85	0.8	Ki/Km [21]: 1.7; Ki/Km [22]: 0.34; Ki/Km [23]: 3.6; Ki/Km [24]: 6; Ki/Km [25]: 4.9
Nc1ccn([C@@H]2CS[C@H](CO)O2)c(=O)n1 [LAMIVUDINE]	0.65 µM	0.47 µM	1.08 µM	> 60 µM	2.1 µM	> 60 µM	> 60 µM	> 60 µM	> 60 µM	–	–	–	–	–	–	–	–	–	–	–	–
Cc1cn([C@H]2C=C[C@@H](COP(=O)(O)OP(=O)(O)OP(=O)(O)O)O2)c(=O)[nH]c1=O [STAVUDINE TRIPHOSPHATE]	–	–	–	–	–	–	–	–	–	0.63 µM	0.64 µM	0.21 µM	0.79 µM	0.37 µM	0.48 µM	0.3 µM	1.05 µM	5.3	2.1	2.1	Ki/Km [21]: 6.6; Ki/Km [22]: 5.3; Ki/Km [23]: 2.7; Ki/Km [24]: 2.7; Ki/Km [25]: 7
Cc1cn([C@H]2C=C[C@@H](CO)O2)c(=O)[nH]c1=O [STAVUDINE]	1.25 µM	1.44 µM	1.46 µM	1.4 µM	2.48 µM	1.55 µM	1.5 µM	1.28 µM	1 µM	–	–	–	–	–	–	–	–	–	–	–	–
Cc1cn([C@H]2C[C@H](N=[N+]=[N-])[C@@H](CO)O2)c(=O)[nH]c1=O [ZIDOVUDINE]	0.023 µM	0.017 µM	0.022 µM	0.011 µM	0.026 µM	0.011 µM	0.024 µM	0.053 µM	0.008 µM	–	–	–	–	–	–	–	–	–	–	–	–
